An excerpt weighted towards active compounds, which were near 0.85% of everything screened.
TRPN1 ag: zebrafish TRPN1 (NompC) channel agonism; AID 1424; 0.18% of 220,000 active; activation, % at 3 µM; HEK293 zebrafish TRPN1-YFP, Fluo-8 calcium fluorescence; 100% = response to 87 µM carbachol;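 active = activation above its plate's cutoff, the mean activation of test wells on that plate plus 3 SD, cut at about 19% in these data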;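 note: 0% = DMSO alone and 100% = 87 µM carbachol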
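Control set: carbachol 87 µM as high control, DMSO as low control; system: HEK293 stable line with zebrafish TRPN1-YFP; read-out: % activation versus carbachol response; detection: intracellular calcium fluorescence with Fluo-8; doses: single test compound dose, 3 µM nominal, 0.3% DMSO; schedule: dye 1 h 37 °C plus 30 min RT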
TRPML3 ag: human mucolipin-3 channel agonism; Q8TDD5; HEK293 TRPML3-YFP, Fluo-8 calcium fluorescence; 100% = the carbachol control signal; activation, % at 3 µM; 0.29% of 220,000 active; AID 1448;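 active = activation above its plate's cutoff, the mean activation of the plate's test wells plus 3 SD, cut at about 12% in these data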;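 note: 0% = DMSO only wells and 100% = carbachol wells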
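Material: HEK293 cells stably carrying human TRPML3-YFP; compound dosing: single dose, 3 µM final nominal compound, 0.3% DMSO final; incubation: 1-h 37 °C dye load, 5-s basal, 120-s post-compound reads; technique: Fluo-8 intracellular calcium fluorescence, excitation 470-495 nm, emission 515-575 nm; read-out basis: percent activation from peak-to-basal fluorescence ratio, scaled between DMSO and carbachol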
OXTR potentiator: potentiates the human oxytocin receptor response; 0.061% of 320,000 active; P30559; CHO-OTR cells, Fluo-8 calcium fluorescence, potentiator mode; 0% = oxytocin EC15, 100% = EC100; activation, % at 3 µM;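 active = activation above that plate's cutoff, the mean activation of tested compounds plus 3 SD, cut at about 6.6% in these data, passing the limit was not always enough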;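 note: 100% uses oxytocin at 75 nM as the full agonist control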
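Material: CHO-OTR cells, human receptor; compound dosing: single dose, 3.0 µM nominal final compound concentration; schedule: 6 min compound pre-incubation at room temperature, 100 s kinetic read; measured by: kinetic Fluo-8 calcium fluorescence; read-out basis: % activation vs EC15 and EC100 oxytocin; controls: EC15 oxytocin alone as 0%, 75 nM oxytocin as 100%; replicates: singlicate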
OXTR agonist: agonists of human oxytocin receptor. CHO-OTR cells, Fluo-8 calcium fluorescence; normalized: DMSO 0%, oxytocin 100%. activation, % at 3 µM. AID 2435. 0.32% of 320,000 active;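 active = activation above the mean of all tested compounds plus 3 SD, cutoff set per screening run, cut at about 20% in these data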;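 note: peak over basal fluorescence ratio from a 100 s FLIPR kinetic read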
CRFR2-BP ag: agonists of human CRF-binding protein/CRF-R2 receptor complex; HEK293 CRF-R2/CRF-BP, calcium dye fluorescence (FLIPR); percent of saturating CRF peptide response; activation, % at 13.2 µM; 0.46% of 350,000 active; AID 588473;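 active = activation of at least 50%, plus an integration ratio under a set limit after plate pattern correction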;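 note: plate controls were neutral control wells without compound for no effect and CRF at EC100 for full effect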
V1R ag counter: V1a receptor agonism, counter-screen for OXTR agonists; P37288; CHO-V1R cells, Fluo-8 calcium fluorescence, agonist mode; 0% DMSO, 100% 3 nM vasopressin; activation, % at 3 µM; 0.25% of 320,000 active; AID 2797;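 active = activation above the mean activation of all tested compounds plus 3 SD, per screening run, cut at about 20% in these data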;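 note: signal is peak over basal fluorescence ratio across a 100 second FLIPR read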
Target sequence (P37288 whole entry, looked up): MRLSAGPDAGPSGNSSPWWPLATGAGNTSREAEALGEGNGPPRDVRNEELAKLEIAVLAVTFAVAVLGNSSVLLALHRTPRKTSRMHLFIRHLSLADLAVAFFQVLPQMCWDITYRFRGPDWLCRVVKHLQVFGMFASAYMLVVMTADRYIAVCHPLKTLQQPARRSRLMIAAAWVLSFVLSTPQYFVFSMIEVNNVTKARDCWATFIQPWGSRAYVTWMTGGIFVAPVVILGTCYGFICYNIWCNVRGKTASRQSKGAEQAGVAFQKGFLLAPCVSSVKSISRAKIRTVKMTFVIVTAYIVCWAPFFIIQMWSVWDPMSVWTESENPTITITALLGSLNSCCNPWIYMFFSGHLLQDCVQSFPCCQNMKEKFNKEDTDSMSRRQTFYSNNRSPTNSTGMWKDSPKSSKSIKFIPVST
V1aR agonist cf: confirmation of human vasopressin V1a receptor agonists; AID 434964; CHO-V1R cells, Fluo-8 calcium fluorescence, agonist; shares compounds with V1R ag counter; 20% of 180 active; activation, % at 3 µM;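 active = average activation exceeds primary screen hit cutoff, cut at about 21% in these data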;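 note: peak over basal fluorescence ratio during a 100 s FLIPR read; 0% = DMSO only wells and 100% = 3 nM vasopressin wells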
OXTR ag counter: OXTR agonism, counter-screen for V1R agonists; activation, % at 3 µM; shares compounds with V1R ag counter; 10% of 180 active; CHO-OTR cells, Fluo-8 calcium fluorescence, agonist; AID 434969;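 active = mean activation over three repeats above the cutoff from the earlier oxytocin receptor agonist screen, cut at about 20% in these data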;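 note: peak over minimum fluorescence ratio within a 100 second FLIPR read; 0% = DMSO only wells and 100% = oxytocin high control wells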
* marks the source's active call; other numbers are inactive results; / = no result shown.

SMILES	TRPN1 ag	TRPML3 ag	OXTR potentiator	OXTR agonist	CRFR2-BP ag	V1R ag counter	V1aR agonist cf	OXTR ag counter
CCOC(=O)Nc1ccc(C(=O)c2ccncc2)cc1	/	/	-14	0	3	20*	0	0
O=C(Cc1c(F)cccc1Cl)Nc1nc2ccccc2s1	0	0	-20	1	-1	22*	2	-1
COC(=O)[C@]1(CC(C)C)N[C@H](c2ccc(-c3ccc(F)cc3)c(OC)c2)[C@@H]2C(=O)N(C)C(=O)[C@@H]21	/	/	-6	-1	1	0	/	/
CCCn1c(SCC(=O)Nc2cccc(F)c2)nc(O)cc1=O	/	/	-12	8	2	26*	0	0
Cc1ccc(S(=O)(=O)N2CCCC(C(=O)N(Cc3cccs3)C3CC3)C2)cc1 (configuration not stated)	0	0	-20	4	1	5	/	/
C#CCOCCOCCOCCNc1nc(N2CCN(C(=O)CCCCCCCCCCNC(=O)[C@H]([C@@H](C)CC)n3cc(CCCCCN)nn3)CC2)nc(N2CCN(C(=O)CCCCCCCCCCNC(=O)[C@H](CCCCN)n3cc(CCCC(=O)O)nn3)CC2)n1	/	/	-7	9	25	20*	2	1
COc1ccc(NC(=O)CN2C(=O)/C(=C3\SC(=S)N(C4CCS(=O)(=O)C4)C3=O)c3ccccc32)cc1 (configuration not stated)	1	1	-1	-2	-1	22*	0	0
O=C(C1CC(=O)N(c2ccc(F)c(Cl)c2)C1)N1CCOCC1 (configuration not stated)	/	/	/	/	0	/	/	/
O=C(Nc1nnc(-c2ccc3c(c2)CCCC3)o1)c1ccccc1	2	4	-8	2	46	34*	12	4
Cc1cccc(Cn2c(NCCO)nc3c2c(=O)n(C)c(=O)n3C)c1	1	1	3	-1	-1	1	/	/
Cc1ccc(C(=O)NCCNC(=O)Cc2ccccc2)cn1	/	/	1	1	0	0	/	/
CCN1C(=S)SC(=O)C1=C1C=C(C)N(Cc2ccco2)C(C)=C1	8	6	-25	19	47	24*	23*	18
